According to article PMC4144739 (The Journal of Experimental Medicine, 2014):
Entries after “also recorded” stand apart in the source; their conditions may differ.

Legend:
[1] = test system: inflammasomes in monocytes; conditions: crystals of uric acid; cited from earlier work
[2] = uric acid administration; ref Scott et al., 2002; cited from earlier work
[3] = Solubility in physiological buffers; format: physicochemical
[4] = test system: type 1 IFN (murine IFN-α4, 5, 12, and 13; consensus primers); test: Type 1 IFN induced in PBCs of healthy C57BL/6 mice; format: in vivo, mouse (C57BL/6); conditions: compared with peptides that readily form fibrils
[5] = EAE induced by adoptive transfer of Th17 lymphocytes, clinical signs; format: in vivo, mouse (C57BL/6J); conditions: 2 µg daily for 21 d beginning the day after adoptive transfer; groups of 10 mice
Procedure, shortened: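 Donor female C57BL/6J mice were immunised s.c. with MOG35-55 in CFA. On day 10, spleen and draining lymph node cells were restimulated for 3 d with 10 µg/ml MOG35-55 plus 10 ng/ml IL-23. Cells (15 × 10^6 per mouse) were given i.p. to 9-wk-old female recipients. PBS served as control. Mice were scored daily on a 0–5 scale, with atypical EAE scored separately.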

[6] = Amyloid fibril formation; format: physicochemical; conditions: physiological buffers; ThT staining; Fig. S1
Procedure, shortened: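 Hexapeptide (200 µg in 50 µl) was combined with 100 mM MES pH 7.4 and a 1 M solution at the appropriate pH, then incubated at 37°C. ThT (10 µM solution, pre-addition) was added. Fluorescence was read at 485 nm with excitation at 440 nm. Run in triplicate and repeated twice.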

[7] = ref Kurnellas et al., 2013; cited from earlier work

O=c1[nH]c(=O)c2[nH]c(=O)[nH]c2[nH]1 [uric acid]
endocytosis and inflammasome induction [1]: endocytosed and induce inflammasomes with subsequent secretion of IL-1β by monocytes | therapeutic effect in EAE [2]: therapeutic benefit

Ac-VQIVYK-NH2 [Tau 623–628]
solubility in physiological buffers [3]: limited solubility in physiological buffers

SSTNVG [Amylin 28–33]
type 1 IFN production (summary) [4]: stimulated significantly less type 1 IFN production | clinical signs of Th17-induced EAE, 2 µg [5]: therapeutic in Th17-induced EAE | amyloid fibril formation in vitro [6]: do not readily form fibrils in physiological buffers; also recorded: did not form detectable amounts of fibrils in vitro | therapeutic effect of polar, nonionizable peptides in active EAE [7]: therapeutic
